Laboratory results taken from ChEMBL document CHEMBL2311341, “Design, synthesis and inhibitory activities of naringenin derivatives on human colon cancer cells” (Bioorg Med Chem Lett, 2013).

Legend:
[1] = system: Radical scavenging activity; experiment: Antioxidant activity assessed as DPPH radical scavenging activity by spectrophotometry; assay type: functional; design: concentration or dose not given beside the values
[2] = target: Cyclin-dependent kinase 2/cyclin E1 (Homo sapiens) (UniProt P24864+P24941); experiment: Inhibition of CDK2/cyclinE (unknown origin) using histone-H1 and [gamma-33P]ATP at 10 uM by scintillation counting; assay type: protein-complex assay
In short: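 CDK2/cyclin E was run under a commercial kinase-profiling protocol in 8 mM MOPS pH 7.0 with 0.2 mM EDTA, 0.1 mg/ml histone H1, 10 mM magnesium acetate and 10 micromolar ATP including γ-³³P-ATP (500 cpm/pmol). Incorporation was measured by scintillation counting, with the no-inhibitor count set as 100% activity. Runs were done in triplicate.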

HCT-116 = experiment: Cytotoxicity against human HCT116 cells after 7 days by crystal violet staining based clonogenic assay; assay type: functional, cell-based; details: HCT-116, 168 h
In short: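 HCT116 cells in DMEM with 10% heat-inactivated FBS, seeded at 5 × 10³ cells/well in 24-well plates, untreated or exposed to four compound concentrations for 7 days. Colonies were fixed with 6% glutaraldehyde and stained with 0.1% crystal violet, and survival density was read by densitometry. IC50 came from curve fitting. The whole experiment was repeated independently three times.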

SMILES	Activity [1]	inhibition [2]	IC50 (HCT-116)
Cc1ccccc1C(=O)Oc1cc(O)c2c(c1)OC(c1ccc(O)cc1)CC2=O (configuration not stated)	14.2%	48.9%	6.03 µM
CC(C)C(=O)Oc1cc(O)c2c(c1)OC(c1ccc(O)cc1)CC2=O (configuration not stated)	15.4%	42.1%	15.9 µM
O=C1O[C@H]([C@@H](O)CO)C(O)=C1O	89.1%	–	–
O=C(Oc1cc(O)c2c(c1)OC(c1ccc(O)cc1)CC2=O)c1cccs1 (configuration not stated)	11.2%	83.6%	1.2 µM
CCOC(=O)N/N=C1\CC(c2ccc(O)cc2)Oc2cc(O)cc(O)c21 (configuration not stated)	70.6%	62.3%	4.35 µM
C=CCOc1cc(O)c2c(c1)OC(c1ccc(O)cc1)CC2=O (configuration not stated)	20.7%	84%	1.91 µM
O=C1CC(c2ccc(O)cc2)Oc2cc(O)cc(O)c21 (racemic)	59.3%	14.9%	36.8 µM
O=C(Oc1ccccc1)Oc1cc(O)c2c(c1)OC(c1ccc(O)cc1)CC2=O (configuration not stated)	15.9%	42%	20 µM
